These results are taken from ChEMBL document CHEMBL1145016, “Synthesis and antitumor activity of conjugates of muramyldipeptide or normuramyldipeptide with hydroxyacridine/acridone derivatives” (J Med Chem, 2003).

A short description of data set [1]: Evaluated in vivo for intraperitoneal + subcutaneous score in hallow fiber assay. The data set is classed as functional. In short, it runs like this: (§1)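 NCI hollow fiber preliminary in vivo assay; scores recorded separately for intraperitoneal (ip) and subcutaneous (sc) fiber implantation sites, with an activity criterion applied (Y/N). Procedure detailed in prior work.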

The subject of data set [2] is Mus musculus. Kind of data set: Evaluated in vivo for percent of tumor weight in treated/control of mice at 8.40 mg/kg for 8 days by intraperitoneal treatment on UACC-62 melanoma cell line. As to conditions: dose 8.4 mg/kg.
For data set [3], the system named is Mus musculus. The data set can be described thus: Evaluated in vivo for percent growth delay in mice at 3.35 mg/kg for 7 days by intraperitoneal treatment on SK-MEL-28 melanoma cell line.
Data set [4] relates to Mus musculus. The data set can be described thus: Evaluated in vivo for percent growth delay in mice at 5.60 mg/kg for 7 days by intraperitoneal treatment on AS283 lymphoma cell line. Particulars: dose 5.6 mg/kg. The data set is classed as functional.
The subject of data set [5] is Mus musculus. The data set can be described thus: Evaluated in vivo for percent of tumor weight in treated/control of mice 5.60 at mg/kg for 11 days by intraperitoneal treatment on A498 renal cell line.
Data set [6] concerns Mus musculus. Kind of data set: Evaluated in vivo for toxic deaths of mice at 3.35 mg/kg for 10 days by intraperitoneal treatment on NCI-H522 non-small cell lung cell line. As to conditions: ip, 240 h.
Data set [7] relates to Mus musculus. Kind of data set: Evaluated in vivo for percent growth delay in mice at 8.40 mg/kg for 8 days by intraperitoneal treatment on UACC-62 melanoma cell line. As to conditions: dose 8.4 mg/kg.
Data set [8] concerns Mus musculus. Kind of data set: Evaluated in vivo for toxic deaths of mice at 5.60 mg/kg for 12 days by intraperitoneal treatment on COLO 205 colon cell line. The data set is classed as toxicity, organism-based. Also on record: dose 5.6 mg/kg, route intraperitoneal. As to conditions: ip, 5.6 mg/kg, 288 h. In short, it runs like this:
(§2)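 Nude mice carrying subcutaneous human tumor xenografts, tested at NCI Bethesda; compound given on the stated schedule, intraperitoneally (IP) or intravenously (IV). Three dose levels were tested, and the table reports only the optimal one. Toxic deaths are scored per treatment group alongside tumor weight end points.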

The nature of data set [9]: Evaluated in vivo for subcutaneous score in hallow fiber assay. The data set is classed as functional. In short, it runs like this:
as §1

A short description of data set [10]: Evaluated in vivo for intraperitoneal score in hallow fiber assay. The data set is classed as functional. In short, it runs like this:
as §1

Data set [11] deals with Mus musculus. The data set can be described thus: Evaluated in vivo for toxic deaths of mice at 3.35 mg/kg for 7 days by intraperitoneal treatment on SK-MEL-28 melanoma cell line. Particulars: ip, 168 h.
Data set [12] has as its system Mus musculus. The data set can be described thus: Evaluated in vivo for percent of tumor weight in treated/control of mice at 5.60 mg/kg for 8 days by intraperitoneal treatment on COLO 205 colon cell line. As to conditions: dose 5.6 mg/kg.
Data set [13] deals with Mus musculus. The data set can be described thus: Evaluated in vivo for percent treated/control of mice at 3.35 mg/kg for 10 days by intraperitoneal treatment on NCI-H522 non-small cell lung cell line.
The test system of data set [14] is Mus musculus. The data set can be described thus: Evaluated in vivo for toxic deaths of mice at 5.60 mg/kg for 5 days by intraperitoneal treatment on HCT-15 colon cell line. Particulars: ip, 5.6 mg/kg, 120 h. The data set is classed as toxicity, organism-based. The arrangement: dose 5.6 mg/kg, route intraperitoneal. A digest of the protocol: as §2
In data set [15] the test system is Mus musculus. The data set can be described thus: Evaluated in vivo for percent of tumor weight in treated/control of mice at 5.60 mg/kg by intraperitoneal treatment. As to conditions: dose 5.6 mg/kg.
Data set [16] has as its system Mus musculus. The data set can be described thus: Evaluated in vivo for percent growth delay in mice at 5.60 mg/kg for 15 days by intraperitoneal treatment on UACC-257 melanoma cell line. As to conditions: dose 5.6 mg/kg.
Data set [17] deals with Mus musculus. The data set can be described thus: Evaluated in vivo for percent growth delay in mice at 3.35 mg/kg for 10 days by intraperitoneal treatment on NCI-H522 non-small cell lung cell line.
Data set [18] concerns Mus musculus. Kind of data set: Evaluated in vivo for toxic deaths of mice at 5.60 mg/kg for 24 (38) days by intraperitoneal treatment on MDA-MB-435 breast […] cell line. The data set is classed as toxicity, organism-based. As to conditions: ip, 5.6 mg/kg. The arrangement: dose 5.6 mg/kg, route intraperitoneal. A digest of the protocol: as §2
Data set [19] has as its system Mus musculus. Kind of data set: Evaluated in vivo for toxic deaths of mice at 8.40 mg/kg for 8 days by intraperitoneal treatment on UACC-62 melanoma cell line. As to conditions: ip, 8.4 mg/kg, 192 h.
In data set [20] the test system is Mus musculus. The data set can be described thus: Evaluated in vivo for percent growth delay in mice at 5.60 mg/kg for 11 days by intraperitoneal treatment on A498 renal cell line. As to conditions: dose 5.6 mg/kg.
The subject of data set [21] is Mus musculus. Kind of data set: Evaluated in vivo for percent of tumor weight in treated/control of mice at 3.35 mg/kg for 7 days by intraperitoneal treatment on SK-MEL-28 melanoma cell line.
The test system of data set [22] is Mus musculus. The data set can be described thus: Evaluated in vivo for percent growth delay in mice at 5.60 mg/kg for 8 days by intraperitoneal treatment on COLO 205 colon cell line. Particulars: dose 5.6 mg/kg.
The nature of data set [23]: Tested for cytotoxicity (lethal concentration) of compound, activity expressed as MID log LC50. The data set is classed as functional. A digest of the protocol:
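MID is the calculated mean of LC50 concentrations (M) across the cell line panel, where LC50 is the half-lethal concentration. It is reported as a log value.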

SMILES strings stand for the structures.

On to `CC(=O)N[C@@H]1[C@H](OCc2ccccc2)OC(CO)C(O)[C@H]1OC(C)C(=O)N[C@H](C)C(=O)N[C@H](CCC(=O)OCCCNc1c2ccccc2nc2cccc([N+](=O)[O-])c12)C(N)=O` (stereo partly drawn), for which the Score was 4 in data set [1], 2 in data set [9] and 2 in [10]. The Tumor weight in the data set with Mus musculus [2] came out at 1%; with Mus musculus [5], 68%; with Mus musculus [12], 65%; with Mus musculus [13], 89%; in the data set with Mus musculus [15], 60%; with Mus musculus [21] it was 105%. Further, the Growth delay (T-C/C) in the data set with Mus musculus [3] was -3%; with Mus musculus [4], 16%; with Mus musculus [7], 107%; in the data set on Mus musculus [16], 1%; in the data set with Mus musculus [17], 1%; in the data set with Mus musculus [20] it was 3%. In addition, the Growth delay (T-C/C) with Mus musculus [22] is -7%. Further, the Toxic deaths in the data set on Mus musculus [6] is recorded as 1; in the data set on Mus musculus [8], 1; in the data set with Mus musculus [11], 0; in the data set with Mus musculus [14], 2; with Mus musculus [18] it was 1; in the data set with Mus musculus [19], 0. Also, the “MID log LC50” value in data set [23] stood at 5.78 M.
